One may read the CC50 as the concentration that lowers cell viability or growth by half.

The source of these data is PubChem BioAssay AID492968 (Southern Research Specialized Biocontainment Screening …, 2010).

In this test the test system is HEp-2 viability, luminescence (CellTiter-Glo). The experiment in a line: viability loss in uninfected HEp-2 cells – cell-based, CellTiter-Glo luminescence, synthesized compounds, set 3, cytotoxicity control for RSV inhibitor project, dose response (AID 492968). Put shortly:
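System: HEp-2 cells. Input: 10,595 cells/well. Medium: complete DMEM/F12 medium adjusted to pH 7.5. Compound: 8-point 1:2 series, 0.39–50 µM, 0.5% DMSO. Times: compound exposure of 6 days at 37 °C, 5% CO2. Technique: CellTiter-Glo luminescence. Read-out: CC50 from four-parameter fit of % viability, bounds 0 and 100.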
For `Cc1cc(C)cc(NC(=O)[C@@H]2CCCN2S(=O)(=O)c2cccc3cccnc23)c1`, the CC50 is 31.6 µM.

Turning to `Cc1ccccc1NC(=O)[C@@H]1CCCN1S(=O)(=O)c1cccc2cccnc12`, the CC50 is 45 µM.

On to `Cc1ccc(NC(=O)[C@@H]2CCCN2S(=O)(=O)c2cccc3cccnc23)cc1`, for which the CC50 is 27.1 µM.
